Data set [1] can be described thus: Antiproliferative activity against HLF1 cells assessed as reduction in TGFbeta-induced cell proliferation measured after 48 hrs by CCK8 assay. The format is functional, cell-based. Particulars: Homo sapiens, HLF1, 48 h. An outline of the steps: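 HPASMCs grown in high-glucose D-MEM with 20% FBS and HLF1 in D-MEM/F-12 (1:1) with 10% FBS. Cells stimulated with TGF-β (10 ng/mL) at 37 °C, 5% CO2, then exposed to a concentration range for 48 h. CCK-8 added for 4 h and absorbance read at 490 nm. IC50 derived from the curves.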
For orientation: Tetrazolium dyes change colour on reduction, which living cells bring about.

For another data set, the system named is Aorta. The data set can be described thus: Vasodilating activity in Sprague-Dawley rat aortic rings assessed as reduction in phenylephrine-induced contractions. It is filed as functional, tissue-based. The gist of the method: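 Thoracic aorta from male SD rats (250-280 g) anesthetized with chloral hydrate, cut into 4 mm rings. Rings held in Krebs-Henseleit at 37 °C gassed with 95% O2/5% CO2, under 2 g resting tension, equilibrated 60 min, and precontracted with 10^-7 M phenylephrine. Cumulative concentrations of 3×10^-9 to 10^-6 M (final) applied. Percent relaxation of the initial contraction taken at 1 µM, and EC50 derived.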

Data set [2] has as its system Pulmonary Artery Smooth Muscle Cells. As to the kind of experiment: Stimulation of sGC in HPASMC assessed as increase in intracellular cGMP level at 100 uM measured after 1 hr in absence of PDE5 inhibitor IBMX by cGMP-d2/europium cryptate reagent based HTRF assay relative to control. It is filed as tissue-based. Particulars: Homo sapiens. The gist of the method: (§1)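 HPASMCs were suspended at 100,000 cells/mL in PBS with 0.2% BSA, with or without 10 µM ODQ. Compounds were added as a 6-point, 10-fold dilution series; the top 2× stock was 200 µM. Incubation was 1 h at room temperature, in triplicate. cGMP-d2 in lysis buffer and europium cryptate were then added for 1 h before HTRF reading. Three independent experiments.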
(In general: In TR-FRET formats the signal depends on donor and acceptor labels being close together.)

Data set [3] has the same test system. As to the kind of experiment: Stimulation of sGC in HPASMC assessed as increase in intracellular cGMP level at 100 uM measured after 1 hr in presence of PDE5 inhibitor IBMX and sGC inhibitor ODQ by cGMP-d2/europium cryptate reagent based HTRF assay. The format is tissue-based. As to conditions: Homo sapiens. An outline of the steps: as §1
Data set [4] can be described thus: Antiproliferative activity against HLF1 cells measured after 48 hrs under hypoxic condition by CCK8 assay. The format is functional, cell-based. Particulars: Homo sapiens, HLF1, 48 h. The gist of the method:
(§2)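 HPASMCs were grown in high-glucose D-MEM with 20% FBS, and HLF1 in D-MEM/F-12 (1:1) with 10% FBS. Cells were seeded for exponential growth, then exposed to a range of compound concentrations for 48 h at 37 °C under hypoxia (1% O2, 5% CO2, 94% N2). CCK-8 was added for 4 h and absorbance read at 490 nm. IC50 came from dose-response curves averaged over three independent experiments.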

The nature of data set [5]: Antiproliferative activity against HPASMC measured after 48 hrs under hypoxic condition by CCK8 assay. The format is functional, tissue-based. As to conditions: Homo sapiens, Pulmonary Artery Smooth Muscle Cells. An outline of the steps:
as §2

Data set [6] addresses T1, AMP-activated protein kinase, AMPK (Homo sapiens) (UniProt P54646+O43741+P54619+Q9UGJ0+Q9Y478+Q13131+Q9UGI9). As to the kind of experiment: Inhibition of AMPK in hypoxia-induced HPASMC assessed as reduction in cell migration measured after 24 hrs by wound healing assay. It is filed as tissue-based. As to conditions: Pulmonary Artery Smooth Muscle Cells, dose microM 5-10, time 24.0 hrs. The gist of the method: (§3)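 Wound-healing assay. 5 × 10^4 cells were seeded per well and grown 24 h to near confluence. The monolayer was scratched with a pipette tip and washed with PBS. Cells were then kept in 1% FBS medium with TGF-β (10 ng/mL) or under hypoxia (1% O2, 5% CO2, 94% N2), alone or with compound. Migration ran 24 h at 37 °C, imaged at 0 and 24 h. Mean ± SD from three independent experiments.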

Data set [7] concerns the target T1, AMP-activated protein kinase, AMPK (Homo sapiens). The data set can be described thus: Inhibition of AMPK in TGFbeta-induced HLF1 cells assessed as reduction in cell migration measured after 24 hrs by wound healing assay. It is filed as cell-based. As to conditions: dose microM 5-10, time 24.0 hrs. The gist of the method: as §3
For data set [8] the target is unchanged. As to the kind of experiment: Inhibition of AMPK in hypoxia-induced HLF1 cells assessed as reduction in cell migration measured after 24 hrs by wound healing assay. It is filed as cell-based. As to conditions: dose microM 5-10, time 24.0 hrs. The gist of the method:
as §3

Data set [9] can be described thus: Solubility of compound in water at pH 7.3. The format is physicochemical. As to conditions: buffer.
Data set [10] can be described thus: Half life in human liver microsomes at 1.5 uM preincubated for 5 mins followed by NADPH addition and measured up to 45 mins by LC-MS/MS analysis. It is filed as ADME, Microsome. Particulars: time <=50 min. An outline of the steps: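 Liver microsomes (0.75 mg/mL), human or SD rat, in 0.1 M potassium phosphate pH 7.4 with 3.0 mM MgCl2 and 1.5 µM compound, run in duplicate. After 5 min preincubation at 37 °C, reaction started with 3 mM NADPH. Quenched at 0, 5, 15, 30 and 45 min with ice-cold acetonitrile containing internal standard. Ketanserin served as positive control and a no-NADPH buffer incubation as negative control. LC-MS/MS read-out.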
A general note: Liver microsomes are a subcellular fraction often used to study metabolism.

Data set [11] is described as follows: Protein binding in rat plasma. Particulars: read-out: PPB (converted). The format is ADME, cell-free.
Data set [12] has as its system Rattus norvegicus. As to the kind of experiment: Inhibition of vascular remodeling activity in Sprague-Dawley rat model of hypoxia-induced pulmonary artery hypertension assessed as weight ratio of right ventricle/left ventricle plus septum at 10 mg/kg, po administered daily for 2 weeks (reference value: 0.63). The format is functional.
Data set [13] has as its system Rattus norvegicus. The data set can be described thus: Inhibition of vascular remodeling activity in Sprague-Dawley rat model of hypoxia-induced pulmonary artery hypertension assessed as decrease in ratio of RV/tibial length at 10 mg/kg, po administered daily for 2 weeks. The format is functional, organism-based.
Data set [14] deals with Rattus norvegicus. The data set can be described thus: Inhibition of vascular remodeling activity in Sprague-Dawley rat model of hypoxia-induced pulmonary artery hypertension assessed as reduction in TGFbeta expression in lungs at 10 mg/kg, po administered daily for 2 weeks by Western blot analysis. The format is functional, organism-based. The gist of the method: (§4)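 Hypoxic PAH model in male SD rats (160-200 g) kept at 10% O2 for 4 weeks. Oral dosing at 10 mg/kg daily for 14 days, suspended in 0.5% CMC-Na; control and hypoxia groups received vehicle only. Lungs homogenized in RIPA with protease and phosphatase inhibitors. 30 µg protein run on 10% SDS-PAGE, then PVDF blotting, with β-actin as loading reference. Three independent runs.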

Data set [15] deals with Rattus norvegicus. The data set can be described thus: Inhibition of vascular remodeling activity in Sprague-Dawley rat model of hypoxia-induced pulmonary artery hypertension assessed as reduction in alpha-SMA expression in lungs at 10 mg/kg, po administered daily for 2 weeks by Western blot analysis. The format is functional, organism-based. The gist of the method: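 Lungs came from hypoxic SD rats (10% O2, 4 weeks) dosed orally at 10 mg/kg daily for 14 days. Tissue was homogenised in RIPA buffer with protease and phosphatase inhibitors. 30 µg of protein was run on 10% SDS-PAGE and transferred to PVDF. Blots were probed overnight at 4 °C with anti-α-SMA (1:1000) and anti-β-actin (1:2000) and detected by fluorescence.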

Data set [16] has as its system Rattus norvegicus. As to the kind of experiment: In vivo stimulation of sGC in Sprague-Dawley rat model of hypoxia-induced pulmonary artery hypertension assessed as […] in PKG1 expression in lungs at 10 mg/kg, po administered daily for 2 weeks by Western blot analysis. It is filed as functional, organism-based. The gist of the method:
as §4

For data set [17], the system named is Rattus norvegicus. As to the kind of experiment: In vivo inhibition of AMPK in Sprague-Dawley rat model of hypoxia-induced pulmonary artery hypertension assessed as reduction in ACC phosphorylation in lungs at 10 mg/kg, po administered daily for 2 weeks by Western blot analysis. It is filed as functional, organism-based. The gist of the method:
as §4

Data set [18] can be described thus: Effect on total AMPK level in lungs of Sprague-Dawley rat model of hypoxia-induced pulmonary artery hypertension at 10 mg/kg, po administered daily for 2 weeks by Western blot analysis. The format is ADME, organism-based. Particulars: in vivo, 336 h. The gist of the method:
as §4

Values after ≈ are worked out from the molar mass of the structure shown. Active and inactive are the calls of the source.

With `Cc1ccccc1COc1nc2c(cc1-c1nc(N)cc(N)n1)c(C)nn2-c1ccccc1`, the results for the IC50 in [1], in [4] and in data set [5] were 38.5 µM, 34.9 µM and 20.8 µM, respectively. In the data set on Aorta, the EC50 (as a rule, the concentration giving half of the maximal effect) came out at 290 nM. The Activity in [2] is 5%; in data set [18], “Non-Toxic”. Moreover, the outcome in data set [3] was inactive. The inhibition entry in data set [6], in data set [7] and in data set [8] was “Dose-dependent effect” throughout. Moreover, in [9], the solubility (usually how much of the substance goes into solution per volume) is 34 ng/mL (≈ 0.0777 µM). The half-life – broadly, the time needed for the level to fall by half in the phase considered – at 1.5 µM in data set [10] was 125 min. In addition, the fraction unbound in [11] is 0.007. Further, in the data set on Rattus norvegicus [12], the Ratio stood at 0.38. The inhibition entry in the data set on Rattus norvegicus [13], with Rattus norvegicus [14], in the data set on Rattus norvegicus [15] and with Rattus norvegicus [17] was “Active” in each case. Further, the outcome with Rattus norvegicus [16] was Active.

For the origin of these results see ChEMBL document CHEMBL4699492, “Discovery of Novel Pyrazolo[3,4-b] Pyridine Derivatives with Dual Activities of Vascular Remodeling Inhibition and Vasodilation for the Treatment of Pulmonary Arterial Hypertension” (J Med Chem, 2020).
